Assay results from ChEMBL document CHEMBL1129461 (J Med Chem, 1996).

Assays:
[1] = molecular target: Protein kinase C delta type (Homo sapiens, UniProt Q05655); test: Evaluated against recombinant human Protein kinase C delta
Summary of the method: (§1)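 Recombinant human PKC isozymes expressed in SF9 cells via baculovirus, partly purified (50–90%). 32P transfer from 30 μM [32P]ATP to 200 μg/mL histone IIIS in 20 mM Hepes pH 7.5, 10 mM MgCl2, EGTA, CaCl2, phosphatidylserine, and diacylglycerol at the isozyme-dependent level giving half-maximal activation. 10 min at 30 °C, TCA stop, filter counting. No-lipid background subtracted.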

[2] = Evaluated against bovine heart Protein Kinase A (PKA)
[3] = molecular target: Proto-oncogene tyrosine-protein kinase Src (Homo sapiens, UniProt P12931); test: Inhibition of src Protein Tyrosine Kinase
Summary of the method: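 p60src tyrosine kinase with Raytide peptide substrate, run by the supplier's protocol except that Triton X-100 replaced Brij 35.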

[4] = Inhibition of rat brain Ca 2+/Calmodulin dependent kinase
Summary of the method: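 Ca2+/calmodulin kinase isolated from rat brain homogenate; 50 mM Tris-HCl pH 7.5, 5 mM β-mercaptoethanol, 400 μM EGTA, 700 μM CaCl2, 10 mM MgCl2, 200 μg/mL histone type HA, 30 μM [γ-32P]ATP, inhibitor in DMSO. Room temperature 10 min, ice-cold TCA plus BSA stop, precipitate filtered and β-counted.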

[5] = molecular target: Protein kinase C gamma type (Homo sapiens, UniProt P05129); test: Evaluated against recombinant human Protein kinase C gamma; summary of the method: as §1
[6] = molecular target: T1, Protein kinase C epsilon type (Homo sapiens, UniProt Q02156); test: Evaluated against recombinant human Protein kinase C epsilon; summary of the method: as §1
T1 sequence (Q02156 whole entry): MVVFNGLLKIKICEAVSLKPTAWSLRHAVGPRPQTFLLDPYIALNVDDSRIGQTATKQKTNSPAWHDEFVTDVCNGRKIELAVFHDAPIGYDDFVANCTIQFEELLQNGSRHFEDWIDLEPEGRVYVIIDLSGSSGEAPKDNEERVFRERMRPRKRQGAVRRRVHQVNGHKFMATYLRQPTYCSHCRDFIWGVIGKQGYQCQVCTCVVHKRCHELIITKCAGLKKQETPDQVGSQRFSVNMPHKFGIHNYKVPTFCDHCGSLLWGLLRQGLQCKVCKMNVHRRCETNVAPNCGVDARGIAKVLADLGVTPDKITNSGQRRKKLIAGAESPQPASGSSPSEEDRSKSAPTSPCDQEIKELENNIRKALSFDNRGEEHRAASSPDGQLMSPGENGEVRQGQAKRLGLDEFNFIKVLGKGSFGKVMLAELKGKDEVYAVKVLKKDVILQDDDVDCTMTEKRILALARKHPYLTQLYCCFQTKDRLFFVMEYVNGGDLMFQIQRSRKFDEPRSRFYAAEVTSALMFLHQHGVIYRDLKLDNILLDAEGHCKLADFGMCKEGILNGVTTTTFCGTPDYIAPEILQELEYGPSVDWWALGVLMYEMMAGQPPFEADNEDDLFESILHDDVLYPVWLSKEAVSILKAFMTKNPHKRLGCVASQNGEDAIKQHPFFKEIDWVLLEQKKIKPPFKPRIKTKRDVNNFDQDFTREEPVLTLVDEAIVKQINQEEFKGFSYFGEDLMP

[7] = molecular target: T2, Protein kinase C beta type (Homo sapiens, UniProt P05771); test: Evaluated against recombinant human Protein kinase C beta 1; summary of the method: as §1
[8] = molecular target: Protein kinase C alpha type (Homo sapiens, UniProt P17252); test: Evaluated against recombinant human Protein kinase C alpha; summary of the method: as §1
[9] = molecular target: T2, Protein kinase C beta type; test: Evaluated against recombinant human Protein kinase C beta 2; summary of the method: as §1
[10] = molecular target: T3, Protein kinase C eta type (Homo sapiens, UniProt P24723); test: Evaluated against recombinant human Protein kinase C eta; summary of the method: as §1
[11] = molecular target: neutrophil superoxide release (Homo sapiens); test: Inhibition of neutrophil superoxide release
[12] = Inhibition of rat brain Casein kinase II
Summary of the method: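 Casein kinase II isolated from rat brain homogenate; 20 mM Tris-HCl pH 7.5, 5 mM NaF, casein substrate, 10 mM MgCl2, 30 μM [γ-32P]ATP, inhibitor in DMSO. Room temperature 10 min, stopped with ice-cold TCA plus BSA; precipitate filtered onto glass fiber and β-counted.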

[13] = molecular target: T3, Protein kinase C eta type; test: Inhibition of recombinant human Protein kinase C eta; summary of the method: as §1

T2 sequence (P05771 whole entry): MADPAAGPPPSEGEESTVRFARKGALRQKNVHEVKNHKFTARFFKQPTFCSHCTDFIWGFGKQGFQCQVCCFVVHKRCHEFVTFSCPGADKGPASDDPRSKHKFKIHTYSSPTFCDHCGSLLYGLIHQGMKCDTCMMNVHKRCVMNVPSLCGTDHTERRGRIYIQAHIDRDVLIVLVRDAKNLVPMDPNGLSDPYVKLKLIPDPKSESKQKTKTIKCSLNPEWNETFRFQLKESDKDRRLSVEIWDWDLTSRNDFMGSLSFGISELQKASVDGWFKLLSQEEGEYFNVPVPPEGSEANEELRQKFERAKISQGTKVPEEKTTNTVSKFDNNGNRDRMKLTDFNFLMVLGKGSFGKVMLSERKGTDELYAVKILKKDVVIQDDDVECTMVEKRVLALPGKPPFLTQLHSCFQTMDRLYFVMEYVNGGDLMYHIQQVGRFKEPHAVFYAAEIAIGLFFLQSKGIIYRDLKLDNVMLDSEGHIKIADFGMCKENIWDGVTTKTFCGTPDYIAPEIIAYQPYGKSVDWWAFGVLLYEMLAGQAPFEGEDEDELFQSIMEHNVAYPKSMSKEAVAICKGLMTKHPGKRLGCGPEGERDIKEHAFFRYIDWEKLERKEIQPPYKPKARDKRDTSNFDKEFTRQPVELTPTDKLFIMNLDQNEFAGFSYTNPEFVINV
T3 sequence (P24723 whole entry): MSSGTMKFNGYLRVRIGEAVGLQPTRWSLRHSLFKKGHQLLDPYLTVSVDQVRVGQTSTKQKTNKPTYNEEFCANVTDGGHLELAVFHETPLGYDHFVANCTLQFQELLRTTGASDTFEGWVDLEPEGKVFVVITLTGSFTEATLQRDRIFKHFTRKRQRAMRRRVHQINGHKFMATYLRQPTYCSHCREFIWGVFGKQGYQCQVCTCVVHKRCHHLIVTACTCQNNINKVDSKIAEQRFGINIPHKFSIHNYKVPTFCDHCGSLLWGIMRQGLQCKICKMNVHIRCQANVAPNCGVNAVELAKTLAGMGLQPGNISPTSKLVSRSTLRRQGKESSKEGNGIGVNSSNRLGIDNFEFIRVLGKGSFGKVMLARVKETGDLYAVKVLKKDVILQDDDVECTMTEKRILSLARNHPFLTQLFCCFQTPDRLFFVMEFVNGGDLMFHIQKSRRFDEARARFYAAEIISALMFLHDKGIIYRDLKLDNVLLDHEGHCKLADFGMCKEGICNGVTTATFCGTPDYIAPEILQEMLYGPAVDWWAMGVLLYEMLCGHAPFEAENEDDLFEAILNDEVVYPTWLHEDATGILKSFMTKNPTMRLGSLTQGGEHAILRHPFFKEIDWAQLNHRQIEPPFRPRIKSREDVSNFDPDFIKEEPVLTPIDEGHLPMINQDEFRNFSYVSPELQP
Chain of Protein kinase C delta type (Q05655 whole entry): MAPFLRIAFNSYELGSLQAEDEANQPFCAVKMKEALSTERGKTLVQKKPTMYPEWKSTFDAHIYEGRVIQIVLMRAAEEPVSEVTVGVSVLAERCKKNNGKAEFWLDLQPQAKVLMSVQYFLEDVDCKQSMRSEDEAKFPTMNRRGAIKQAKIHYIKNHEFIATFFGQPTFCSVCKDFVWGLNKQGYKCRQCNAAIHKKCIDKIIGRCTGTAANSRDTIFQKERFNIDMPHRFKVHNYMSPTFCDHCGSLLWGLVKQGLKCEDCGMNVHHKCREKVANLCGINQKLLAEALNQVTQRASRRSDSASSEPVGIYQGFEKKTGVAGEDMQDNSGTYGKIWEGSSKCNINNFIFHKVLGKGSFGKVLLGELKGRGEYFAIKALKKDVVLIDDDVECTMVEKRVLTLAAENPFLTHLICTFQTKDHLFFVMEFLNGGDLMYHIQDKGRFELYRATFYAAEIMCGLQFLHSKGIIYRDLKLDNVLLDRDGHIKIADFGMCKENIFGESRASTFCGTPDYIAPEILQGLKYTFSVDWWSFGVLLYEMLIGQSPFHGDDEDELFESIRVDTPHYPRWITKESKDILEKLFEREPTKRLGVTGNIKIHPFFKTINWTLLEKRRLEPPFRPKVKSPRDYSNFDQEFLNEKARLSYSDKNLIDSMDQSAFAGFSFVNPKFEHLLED
Chain of Proto-oncogene tyrosine-protein kinase Src (P12931 2-536 limits assumed): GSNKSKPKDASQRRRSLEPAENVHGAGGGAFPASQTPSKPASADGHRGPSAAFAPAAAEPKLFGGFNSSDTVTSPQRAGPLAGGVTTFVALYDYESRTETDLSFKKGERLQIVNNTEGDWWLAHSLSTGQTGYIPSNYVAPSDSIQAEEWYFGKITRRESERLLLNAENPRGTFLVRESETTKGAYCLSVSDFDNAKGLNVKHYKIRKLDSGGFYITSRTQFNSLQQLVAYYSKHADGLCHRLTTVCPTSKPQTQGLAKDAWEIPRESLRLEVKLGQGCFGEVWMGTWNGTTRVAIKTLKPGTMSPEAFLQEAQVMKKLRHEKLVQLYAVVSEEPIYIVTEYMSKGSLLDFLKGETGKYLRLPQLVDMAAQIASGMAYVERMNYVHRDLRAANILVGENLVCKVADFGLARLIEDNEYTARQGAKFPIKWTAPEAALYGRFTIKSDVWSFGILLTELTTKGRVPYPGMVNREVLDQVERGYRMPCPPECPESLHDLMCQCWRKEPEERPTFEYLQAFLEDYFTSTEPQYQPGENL

| SMILES | IC50 [1] | IC50 [2] | IC50 [3] | IC50 [4] | IC50 [5] | IC50 [6] | IC50 [7] | IC50 [8] | IC50 [9] | IC50 [10] | IC50 [11] | IC50 [12] | IC50 [13] |
| --- | --- | --- | --- | --- | --- | --- | --- | --- | --- | --- | --- | --- | --- |
| O=C(N[C@@H]1CNCCC[C@H]1OC(=O)c1cc(O)c(C(=O)c2c(O)cccc2C(=O)O)c(O)c1)c1ccc(O)cc1 [BALANOL] | 20 nM | 40 nM | > 10000 nM | 30 nM |  |  |  |  |  |  |  |  |  |
| Cc1ccc(S(=O)(=O)N2CCC[C@@H](OC(=O)c3cc(O)c(C(=O)c4c(O)cccc4C(=O)O)c(O)c3)[C@H](NC(=O)c3ccc(O)cc3)C2)cc1 | 4200 nM | > 150000 nM |  |  | 3500 nM | 15000 nM | 70 nM | 6100 nM | 20 nM | 100 nM |  |  |  |
| O=C(OC[C@@H](Cc1ccc(O)cc1)NS(=O)(=O)c1ccccc1)c1cc(O)c(C(=O)c2c(O)cccc2C(=O)O)c(O)c1 | 3 nM | > 50000 nM |  |  | 470 nM | 460 nM | 30 nM | 210 nM | 7 nM | 3 nM |  |  |  |
| O=C(NCCOC(=O)c1cc(O)c(C(=O)c2c(O)cccc2C(=O)O)c(O)c1)c1ccc(O)cc1 | 410 nM | 8400 nM |  |  | 6600 nM | 13000 nM | 4500 nM | 11000 nM | 7500 nM | 230 nM |  |  |  |
| O=C(OC[C@H](Cc1ccc(O)cc1)NS(=O)(=O)c1ccccc1)c1cc(O)c(C(=O)c2c(O)cccc2C(=O)O)c(O)c1 | 30 nM | > 50000 nM |  |  | 2600 nM | 2300 nM | 230 nM | 1900 nM | 20 nM | 20 nM |  |  |  |
| O=C(OCCCCc1ccc(O)cc1)c1cc(O)c(C(=O)c2c(O)cccc2C(=O)O)c(O)c1 | 290 nM | > 50000 nM |  |  | 1400 nM | 30000 nM | 960 nM | 3300 nM | 370 nM | 250 nM |  |  |  |
| COC(=O)c1cccc(O)c1C(=O)c1c(O)cc(C(=O)OCCCc2ccc(O)cc2)cc1O | 300 nM |  |  |  | 4100 nM |  | 460 nM | 7800 nM | 750 nM | 170 nM |  |  |  |
| COC(=O)c1cccc(O)c1C(=O)c1c(O)cc(C(=O)OC[C@@H](Cc2ccc(O)cc2)NS(=O)(=O)c2ccccc2)cc1O | 360 nM | > 50000 nM |  |  | 4500 nM | 38000 nM | 2200 nM | 18000 nM | 340 nM | < 50 nM | 930 nM |  |  |
| CC(CCc1ccc(O)cc1)OC(=O)c1cc(O)c(C(=O)c2c(O)cccc2C(=O)O)c(O)c1 (configuration not stated) | 30 nM | > 50000 nM |  | > 50000 nM | 250 nM | 280 nM | 40 nM | 410 nM | 30 nM | 20 nM |  | > 50000 nM |  |
| O=C(NC1CNCCCC1OC(=O)c1cc(O)c(C(=O)c2c(O)cccc2C(=O)O)c(O)c1)c1ccc(O)cc1 (racemic) | 23 nM | 60 nM |  |  | 30 nM |  | 30 nM | 67 nM | 30 nM | 20 nM |  |  |  |
| O=C(NC1CCCC1OC(=O)c1cc(O)c(C(=O)c2c(O)cccc2C(=O)O)c(O)c1)c1ccc(O)cc1 (configuration not stated) | 0.9 nM |  |  |  | 10 nM | 50 nM | 40 nM | 40 nM | 50 nM | 0.6 nM |  |  |  |
| COC(=O)c1cccc(O)c1C(=O)c1c(O)cc(C(=O)OC2CCCC2Cc2ccc(O)cc2)cc1O (configuration not stated) | 50 nM | > 50000 nM |  |  | 1700 nM | 4500 nM | 100 nM | 1400 nM | 90 nM | 40 nM |  |  |  |
| O=C(OCCCc1ccc(O)cc1)c1cc(O)c(C(=O)c2c(O)cccc2C(=O)O)c(O)c1 | 130 nM | > 50000 nM |  |  | 830 nM | 4100 nM | 210 nM | 1900 nM | 270 nM | < 50 nM |  |  |  |
| COC(=O)c1cccc(O)c1C(=O)c1c(O)cc(C(=O)OC2CNCC2Cc2ccc(O)cc2)cc1O (configuration not stated) | 100 nM |  |  |  | 380 nM |  | 110 nM | 2200 nM | 250 nM | 500 nM |  |  |  |
| O=C(OC1CCCC1Cc1ccc(O)cc1)c1cc(O)c(C(=O)c2c(O)cccc2C(=O)O)c(O)c1 (stereo in doubt; 20b) | 30 nM |  |  |  | 130 nM | 500 nM | 20 nM | 160 nM | 20 nM | 10 nM |  |  |  |
| O=C(OCC(Cc1ccc(O)cc1)NS(=O)(=O)c1ccc2ccccc2c1)c1cc(O)c(C(=O)c2c(O)cccc2C(=O)O)c(O)c1 (configuration not stated) | 2600 nM | > 50000 nM |  |  | 2700 nM | 39000 nM | 2800 nM | 3200 nM | 1800 nM | 35000 nM |  |  |  |
| O=C(OC1CNCC1Cc1ccc(O)cc1)c1cc(O)c(C(=O)c2c(O)cccc2C(=O)O)c(O)c1 (configuration not stated) | 5 nM |  |  |  | 40 nM | 1800 nM | 10 nM | 260 nM | 30 nM | 20 nM |  |  |  |
| O=C(OCC(COc1ccc(O)cc1)NS(=O)(=O)c1ccccc1)c1cc(O)c(C(=O)c2c(O)cccc2C(=O)O)c(O)c1 (configuration not stated) | 220 nM | > 50000 nM |  |  | 1600 nM | 47000 nM | 1600 nM | 18000 nM | 830 nM | 500 nM |  |  |  |
| CN(C)C(COC(=O)c1cc(O)c(C(=O)c2c(O)cccc2C(=O)O)c(O)c1)Cc1ccc(O)cc1 (configuration not stated) | 270 nM | > 50000 nM |  |  | 4200 nM | 30000 nM | 880 nM | 4000 nM | 500 nM | 1400 nM |  |  |  |
| O=C(NC(COC(=O)c1cc(O)c(C(=O)c2c(O)cccc2C(=O)O)c(O)c1)Cc1ccc(O)cc1)c1ccc(O)cc1 (configuration not stated) | 820 nM | > 50000 nM |  |  | 2900 nM | > 50000 nM | 3600 nM | 18000 nM | 3000 nM | 2300 nM |  |  |  |
| O=C(OCC(NS(=O)(=O)c1ccccc1)c1ccc(O)cc1)c1cc(O)c(C(=O)c2c(O)cccc2C(=O)O)c(O)c1 (configuration not stated) | 1900 nM | > 50000 nM |  |  | 4800 nM | > 50000 nM | 11000 nM | > 50000 nM | 2800 nM |  |  |  | 3300 nM |
| O=C(OCC(Cc1ccc(O)cc1)NS(=O)(=O)c1ccccc1)c1cc(O)c(C(=O)c2c(O)cccc2C(=O)O)c(O)c1 (configuration not stated) | 40 nM | > 50000 nM | > 12500 nM | 32000 nM | 220 nM | 320 nM | 220 nM | 110 nM | 30 nM | 20 nM |  | > 50000 nM |  |
| CS(=O)(=O)NC(COC(=O)c1cc(O)c(C(=O)c2c(O)cccc2C(=O)O)c(O)c1)Cc1ccc(O)cc1 (configuration not stated) | 410 nM | > 50000 nM |  |  | 5000 nM | > 50000 nM | 220 nM | 23000 nM | 430 nM | 390 nM |  |  |  |
| O=C(OC1CCCC1Oc1ccc(O)cc1)c1cc(O)c(C(=O)c2c(O)cccc2C(=O)O)c(O)c1 (configuration not stated) | 20 nM | > 50000 nM |  |  | 250 nM | 240 nM | 20 nM | 220 nM | 20 nM | 10 nM |  |  |  |
| O=C(NC(COC(=O)c1cc(O)c(C(=O)c2c(O)cccc2C(=O)O)c(O)c1)Cc1ccc(O)cc1)c1ccccc1 (configuration not stated) | 22000 nM | > 50000 nM |  |  |  | > 50000 nM |  | 45000 nM | 2800 nM | 18000 nM |  |  |  |
